Sampled rows, rich in hits. Any-hit rate of the full collection: about 6.7%.
NR3A LBD binder – modulators (binders) of human NR3A ligand-binding domain | NR3A LBD differential scanning fluorimetry, Tm shift; 0% = protein alone, 100% = glycine-bound protein | Tm shift relative to glycine control, % at 25 µM | 340,000 compounds, 2.5% hits | AID 1259313;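 active means melting temperature shift of at least 10% of the positive control shift, at one fixed dose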
T cruzi inh – T. cruzi replication inhibition. T. cruzi beta-gal in NIH3T3, luminescence, 90 h. inhibition, % (no concentration beside the values). 300,000 compounds, 1.4% hits. AID 1885;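 active means mean inhibition across valid replicates above about 55%, limit read from the data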;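 further: signal also drops with host cell toxicity which is not excluded here; higher percent means less beta-gal luminescence so fewer parasites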
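Read-out: Parasite load inhibition, % | Test system: Mouse NIH/3T3 fibroblasts infected with β-gal-expressing T. cruzi Tulahuen C4 | Amount: 5,000 cells/well | Medium: DMEM, 2% fetal bovine serum | Signal: GalScreen β-gal luminescence, detergent lysis, 60 min | Timing: 3 h attach, ≥90 h co-culture | Also added: Tulahuen C4 trypomastigotes, 5000/well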
Beta apoptosis – blocks beta cell apoptosis. INS-1E cytokine-induced death, ATP luminescence, 48 h; percent of positive-control rescue, neutral wells zero. protection from apoptosis, % (concentration not given with the values). 300,000 compounds, 0.8% hits;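 active means Every replicate reaches about 75%, or at least half do and their mean reaches it too, limit read from the data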;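 further: higher means more ATP so stronger rescue from cytokine killing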
CSC inhib – blocks cancer stem cells | 300,000 compounds, 1.1% hits | inhibition, % at 7.5 µM | cancer stem cell-like cells viability, luminescence; in the data active means inhibition above about 75%; tested in HMLE shEcad cells
PREPL inh – inhibitors of human prolyl oligopeptidase-like enzyme PREPL | AID 2751 | inhibition, % at 5.96 µM | recombinant PREPL, fluorescence polarization activity-based probe | 320,000 compounds, 0.68% hits | Q4J6C6; in the data active means inhibition above about 43%
Target sequence (Q4J6C6 whole entry, looked up): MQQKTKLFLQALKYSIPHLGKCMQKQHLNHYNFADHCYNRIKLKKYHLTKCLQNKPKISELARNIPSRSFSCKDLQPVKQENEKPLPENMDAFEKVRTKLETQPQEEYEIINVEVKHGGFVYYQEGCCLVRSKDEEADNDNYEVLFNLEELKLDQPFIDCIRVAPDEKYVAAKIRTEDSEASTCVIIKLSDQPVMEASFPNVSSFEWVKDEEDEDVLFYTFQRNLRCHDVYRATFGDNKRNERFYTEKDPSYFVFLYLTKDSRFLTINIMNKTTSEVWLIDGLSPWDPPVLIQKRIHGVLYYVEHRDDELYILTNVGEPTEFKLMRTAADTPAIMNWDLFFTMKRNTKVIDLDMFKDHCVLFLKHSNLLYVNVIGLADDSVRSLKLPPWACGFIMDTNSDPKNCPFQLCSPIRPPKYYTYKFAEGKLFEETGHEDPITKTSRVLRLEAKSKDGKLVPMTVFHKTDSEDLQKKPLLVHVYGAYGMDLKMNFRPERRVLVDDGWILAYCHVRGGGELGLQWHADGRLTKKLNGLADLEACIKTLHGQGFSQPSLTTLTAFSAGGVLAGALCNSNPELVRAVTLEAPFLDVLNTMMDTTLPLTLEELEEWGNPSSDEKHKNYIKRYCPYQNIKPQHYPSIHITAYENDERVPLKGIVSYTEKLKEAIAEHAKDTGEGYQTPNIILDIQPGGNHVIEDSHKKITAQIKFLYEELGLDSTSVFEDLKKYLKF
CHOP inhibitor – blocks CHOP induction under ER stress; CHO-K1 CHOP-promoter luciferase, tunicamycin-induced, 15-18 h; inhibition, % at 10 µM; 220,000 compounds, 3.8% hits;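 active means compounds that reduced the stress-induced luciferase reporter signal by more than about 70% of percent inhibition, limit read from the data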
Large screens that a line does not name were inactive; ! = not active in a repeat.

Cc1ccc(C(NC(=O)NC(C)c2ccccc2)C(Cl)(Cl)Cl)cc1F (centres undefined)	CHOP inhibitor 87
Brc1ccc(Oc2nsnc2N2CCOCC2)cc1	CHOP inhibitor 84
Clc1ccc(Cl)c(OCCCCN2CCNCC2)c1	T cruzi inh 60.3, CSC inhib 96.3 (no result: CHOP inhibitor)
CC(=O)N(C)/C=C1\Sc2ccccc2C1=O	NR3A LBD binder 13.6
C#CCOCCOCCOCCNc1nc(N2CCN(C(=O)[C@H](CCC(=O)O)n3cc(C(N)Cc4ccc(O)cc4)nn3)CC2)nc(N2CCN(C(=O)[C@H](Cc3cc4ccccc4[nH]3)n3cc(C(N)[C@H](C)CC)nn3)CC2)n1 (some centres undefined)	none
CCCc1cc(=O)[nH]c(SC(C)C(=O)N2c3ccccc3CC2C)n1 (centres undefined)	none (no result: T cruzi inh, CHOP inhibitor)
Cc1ccc(NC(=O)c2ncn(CC(=O)NCc3ccccc3)n2)cc1C	none (no result: T cruzi inh, Beta apoptosis, CSC inhib, PREPL inh, CHOP inhibitor)
Cc1cccc(CN2CCC(Oc3ccc(C(=O)N4CCCCC4)cc3)CC2)c1	none (no result: CHOP inhibitor)
Cc1ccccc1OCc1nc2ccccc2c(=O)n1/N=C/c1c[nH]c2ccccc12	CHOP inhibitor 88
Oc1ccc(-c2csc(Nc3ccccn3)n2)c(O)c1	NR3A LBD binder 36, CSC inhib 103 (no result: CHOP inhibitor)
COc1ccc(OC)c(NC(=O)c2cc(-c3ccc(C)cc3O)n[nH]2)c1	NR3A LBD binder 28, CHOP inhibitor 87
O=S(=O)(c1ccccc1Br)N(Cc1ccccc1)CC(O)COCc1ccccc1 (centres undefined)	none (no result: T cruzi inh, Beta apoptosis, CSC inhib, PREPL inh, CHOP inhibitor)
Cc1sc2ncnc(NCC(C)(C)N3CCOCC3)c2c1C	Beta apoptosis 85.0 (no result: T cruzi inh)
NC(=O)CC(NC(=O)Cc1cccc2ccccc12)c1ccc(NCC2CC2)c([N+](=O)[O-])c1 (centres undefined)	none (no result: Beta apoptosis)
CC(C)(C#CCN1CCCCC1)OCCOC(c1ccccc1)c1ccccc1	CHOP inhibitor 76.9
O=C(O)c1ccccc1NC(=O)C(Cc1ccccc1)N1C(=O)c2ccccc2C1=O (centres undefined)	none (no result: CHOP inhibitor)
COc1ccc(-n2nc3c(N4CCC(C(=O)NCc5ccco5)CC4)nnc(C)c3c2C)cc1	none (no result: CHOP inhibitor)
CN(C)S(=O)(=O)c1cccc(NC(=S)NC23CC4CC(CC(C4)C2)C3)c1	NR3A LBD binder 10.3 (no result: Beta apoptosis, CHOP inhibitor)
O=C(Nc1ccccc1)Nc1csc2ccccc12	NR3A LBD binder 31
COCCn1nnnc1CN1CCSCC1	none
CCCOC(=O)C[N+](C)(C)CCOC1CC2CCC1(C)C2(C)C (centres undefined)	none
Cc1cccnc1Nc1nc(-c2ccccc2)cs1	none (no result: Beta apoptosis, CHOP inhibitor)
CC(Oc1ccc(Cl)cc1Cl)C(=O)Nc1ccc(S(=O)(=O)Nc2cnc3ccccc3n2)cc1 (centres undefined)	NR3A LBD binder 17.5
Cc1ccccc1C(=O)NC1CCN(CC(=O)NC2CCCCC2)CC1	none (no result: CHOP inhibitor)
CN(C)c1ccc(C(CNC(=O)c2cccs2)N(C)C)cc1 (centres undefined)	none (no result: CHOP inhibitor)
COc1ccc(-c2cc(C(=O)N3CCN(c4ccccc4)CC3)c3ccccc3n2)cc1OC	none
CCOC(=O)N=Nc1c(O)n(CC(=O)OC)c2ccccc12	none
N#CC(C(=O)C1CCCCC1)c1nc2ccccc2[nH]1 (centres undefined)	none (no result: Beta apoptosis, CSC inhib)
CC(C)(C)[C@H]1CCC(=O)N([C@H](CSc2ccccc2)Cc2ccccc2)CC1	CSC inhib 139.2 (no result: CHOP inhibitor)
CN(C)c1ccc(C(CNC(=O)c2ccc(C#N)cc2)c2c[nH]c3ccccc23)cc1 (centres undefined)	PREPL inh 65 (no result: CSC inhib)
Cc1cc(C)nc(OC(=O)c2ccc(Cl)cc2Cl)n1	Beta apoptosis 85.1 (no result: NR3A LBD binder)
O=C(NCc1ccc(F)cc1)c1ccccc1OCc1ccccc1	none
NS(=O)(=O)c1ccc(CCNC(=O)c2cnccn2)cc1	none (no result: CHOP inhibitor)
COc1ccccc1Nc1ccc(NC(=O)c2cccc([N+](=O)[O-])c2C)cc1	NR3A LBD binder 19, CSC inhib inconclusive (no result: CHOP inhibitor)
O=C(/C=C/c1cccc(F)c1)Nc1ccc(S(=O)(=O)N2CCOCC2)cc1	NR3A LBD binder 36.6 (no result: T cruzi inh, CHOP inhibitor)
CCOCCCNC(=O)c1ccc2c(=O)n(Cc3ccc4c(c3)OCO4)c(=S)[nH]c2c1	none
O=C(COc1ccc(S(=O)(=O)NC2CCCCC2)cc1)N1CCN(c2cccc(Cl)c2)CC1	CHOP inhibitor 78.7 (no result: Beta apoptosis, CSC inhib)
COCCN(CC(=O)NC1CCCCC1)C(=O)/C=C/C(=O)c1ccc(OC)cc1O	CHOP inhibitor 108 (no result: Beta apoptosis, CSC inhib, PREPL inh)
Cc1ccc(C(=O)CSc2nsc(C)c2C#N)cc1	NR3A LBD binder 15
Clc1ccc(-c2nc(-c3ccccn3)no2)cc1Cl	none
O=C(N/N=C/c1c[nH]c2ccccc12)c1cccc(O)c1	NR3A LBD binder 26 (no result: CHOP inhibitor)
CCCSc1nsc(NC(=O)Nc2ccc(F)cc2F)n1	NR3A LBD binder 13.7, Beta apoptosis 105.6, CSC inhib 95.4 (no result: CHOP inhibitor)
COc1ccc(C)cc1Nc1n[n+](-c2ccccc2)c(-c2c(Cl)cccc2Cl)s1	Beta apoptosis 99 (no result: CHOP inhibitor)
CCOC(=O)N1CCN(C(=O)CSc2nc3c([nH]c4ccccc43)c(=O)n2CC)CC1	none (no result: CHOP inhibitor)
CSCCC(NC(=O)c1ccco1)C(=O)NCc1ccc2c(c1)OCO2 (centres undefined)	none (no result: T cruzi inh, Beta apoptosis, CSC inhib, PREPL inh, CHOP inhibitor)
C[C@@H](CSc1ccccc1)CN1CC[C@H](O)CCC1=O	none (no result: CHOP inhibitor)
Cc1nc2cc(Cl)ccc2c(=O)n1Cc1ccncc1	none (no result: CHOP inhibitor)
Cc1nn(Cc2ccc(Cl)cc2Cl)c(Cl)c1/C=C/C(=O)OCC(=O)NCC(F)(F)F	CHOP inhibitor 77
O=C(CCS(=O)(=O)c1ccc(F)cc1)Nc1ccc(N2CCN(Cc3ccccc3)CC2)cc1	none (no result: T cruzi inh, CSC inhib, CHOP inhibitor)
CCn1c(-c2ccc(N)cc2)nc2ccccc21	none
Cc1ccc(C(=O)Nc2nc(C)c(C(=O)Nc3ccc4c(c3)CCC4)s2)cc1	NR3A LBD binder 19, CSC inhib 81
CC(=O)c1cccn1S(=O)(=O)c1ccccc1	none (no result: CHOP inhibitor)
COc1ccc(/C=C/C(=O)NC(=S)NNC(=O)c2cc(OC)c(OC)c(OC)c2)cc1	CHOP inhibitor 89.4
Cc1ccc(/C(=N\O)c2oc3c(C)c4oc(=O)cc(C)c4cc3c2C)cc1	T cruzi inh 59, CSC inhib 105
CN(C)CCCNCCCNC(=O)c1ccco1	NR3A LBD binder 11.2!
CCOc1cc(/C=N/NC(=O)Cn2nc([N+](=O)[O-])cc2C)cc(Br)c1OCc1ccccc1F	CHOP inhibitor 78 (no result: CSC inhib)
O=C(NC(=S)Nc1ccc(Br)cn1)c1cncc(Br)c1	CHOP inhibitor 81
O=C(c1nc2ccccn2c1CNCCCn1cccn1)N1CCCC1	none
N#Cc1cccc(S(=O)(=O)NCC(=O)OCC(=O)NCc2ccccc2)c1	none (no result: T cruzi inh, Beta apoptosis, CSC inhib, CHOP inhibitor)
CCOC(=O)c1cc(-c2cccc(C(F)(F)F)c2)nc2nc(SC)[nH]c(=O)c12	none
